Test results as given in ChEMBL document CHEMBL4196072, “Marliolide inhibits skin carcinogenesis by activating NRF2/ARE to induce heme oxygenase-1” (Eur J Med Chem, 2018).
Active and inactive are the calls of the source. The calls are words filed in the database; no cut-off is given here.

Assays:
[1] = target: Kelch-like ECH-associated protein 1 (Homo sapiens) (UniProt Q14145); test: Binding affinity to Keap1 in human HaCaT cells assessed as induction of NRF2/ARE activation-mediated HO1 expression at 10 uM after 6 to 24 hrs by Western blot analysis; type: cell-based
Method in brief: (§1)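 HaCaT cells were grown in RPMI with 10% FBS and Pen/Strep and treated with agent from DMSO stock (1/1000 dilution), across concentrations for 24 h or over a time course. Cells were lysed in RIPA buffer and protein was measured by BCA. Equal amounts were separated by SDS-PAGE, blotted to PVDF, blocked in 5% milk/PBST, probed overnight at 4°C with HO-1 or NRF2 antibody, and detected by ECL. Actin served as loading control.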

[2] = target: Kelch-like ECH-associated protein 1 (Homo sapiens) (UniProt Q14145); test: Binding affinity to Keap1 in human HaCaT cells assessed as induction of NRF2/ARE activation-mediated HO1 mRNA expression at 10 uM RT-PCR method; type: cell-based; conditions: TDE = time-dependent effect
Method in brief: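 HaCaT cells were treated at 10 µM (DMSO, 1/1000) for 4, 8 and 12 h. Total RNA was analysed by SYBR real-time RT-PCR with HO-1-specific primers. Cycling was 95 °C for 5 min; 40 cycles of 95 °C 10 s, 59 °C 10 s, 72 °C 20 s; then 95 °C 10 s.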

[3] = system: HaCaT; test: Cytotoxicity against human HaCaT cells assessed as reduction in cell viability at 10 uM after 24 hrs by MTT method; type: cell-based
Method in brief: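 HaCaT cells were seeded at 30,000 per well and exposed to agent at 10 µM for 24 h. After a PBS wash, cells were incubated with MTT (5 mg/ml) for 4 h, lysed in DMSO, and absorbance was read at 560 nm.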

[4] = system: Mus musculus; test: Upregulation of NRF2 expression in skin lysates of mouse at 10 umole applied topically up to 24 hrs by Western blot analysis; type: functional, organism-based; conditions: Zone of skin, Lysate
[5] = system: Mus musculus; test: Upregulation of HO-1 expression in skin lysates of mouse at 10 umole applied topically up to 24 hrs by Western blot analysis; type: functional, organism-based; conditions: Zone of skin, Lysate
[6] = system: Mus musculus; test: Upregulation of GCLC expression in skin lysates of mouse at 10 umole applied topically up to 24 hrs by Western blot analysis; type: functional, organism-based; conditions: Zone of skin, Lysate
[7] = target: Kelch-like ECH-associated protein 1 (Homo sapiens) (UniProt Q14145); test: Binding affinity to Keap1 in human HaCaT cells at 10 nmol by immunoprecipitation assay; type: cell-based
Method in brief: (§2)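 Lysate (800 µg) from confluent HaCaT cells in RIPA buffer was mixed with biotin or biotinylated agent (10 nmole each). Pull-down was done with streptavidin-agarose beads overnight at 4°C. Beads were washed in ice-cold PBS, and bound KEAP1 and NRF2 were detected by Western blot.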

[8] = target: T1, Nuclear factor erythroid 2-related factor 2 (Homo sapiens) (UniProt Q16236); test: Binding affinity to NRF2 in human HaCaT cells at 10 nmol by immunoprecipitation assay; type: cell-based; method in brief: as §2
T1 sequence (whole entry): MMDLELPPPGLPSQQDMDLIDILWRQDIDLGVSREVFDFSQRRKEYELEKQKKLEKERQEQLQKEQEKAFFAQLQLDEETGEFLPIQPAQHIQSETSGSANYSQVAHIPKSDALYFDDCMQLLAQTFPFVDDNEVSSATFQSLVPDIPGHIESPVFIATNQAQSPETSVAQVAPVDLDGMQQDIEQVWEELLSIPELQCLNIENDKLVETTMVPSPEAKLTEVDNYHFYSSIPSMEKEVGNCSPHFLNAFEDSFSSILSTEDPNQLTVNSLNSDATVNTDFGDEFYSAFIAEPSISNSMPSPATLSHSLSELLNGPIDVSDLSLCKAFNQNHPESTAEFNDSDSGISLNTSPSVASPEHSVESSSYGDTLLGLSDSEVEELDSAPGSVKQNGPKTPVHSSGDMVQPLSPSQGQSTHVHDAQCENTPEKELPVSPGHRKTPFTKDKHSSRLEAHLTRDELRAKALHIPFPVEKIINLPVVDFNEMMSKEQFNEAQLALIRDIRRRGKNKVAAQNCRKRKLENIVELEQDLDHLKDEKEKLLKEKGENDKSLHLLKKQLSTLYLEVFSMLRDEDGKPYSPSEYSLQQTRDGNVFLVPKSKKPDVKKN

[9] = target: Kelch-like ECH-associated protein 1 (Homo sapiens) (UniProt Q14145); test: Binding affinity to Keap1 in human HaCaT cells assessed as induction of NRF2/ARE activation-mediated HO1 expression at 1 to 10 uM after 24 hrs by Western blot analysis; type: cell-based; method in brief: as §1
[10] = system: HaCaT; test: Cell cycle arrest in human HaCaT cells assessed as accumulation at G1/S phase at 10 uM after 24 hrs by propidium iodide staining based flow cytometry
Method in brief: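 HaCaT cells were exposed to agent for 24 h, with etoposide as positive control. Cells (1x10⁶ per group) were fixed in PBS/70% EtOH (3:7), washed, stained with propidium iodide (20 µg/ml), and G1/S distribution was measured by flow cytometry.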

[11] = system: HaCaT; test: Cytotoxicity against human HaCaT cells assessed as reduction in cell viability by measuring morphological changes at 10 uM after 24 hrs by phase contrast microscopic method; type: cell-based
Method in brief: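 HaCaT cells were exposed to agent or etoposide, and gross cell morphology was examined by phase-contrast microscopy.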

[12] = system: HaCaT; test: Induction of apoptosis in human HaCaT cells assessed as increase in cleaved caspase-3 protein expression at 10 uM after 6 to 24 hrs by Western blot analysis; type: cell-based
Method in brief: (§3)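 HaCaT cells were exposed to agent or etoposide for various times. RIPA lysates were analysed by SDS-PAGE and Western blot with cleaved caspase-3 and cleaved PARP antibodies, with ECL detection and actin as loading control.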

[13] = system: HaCaT; test: Induction of apoptosis in human HaCaT cells assessed as increase in cleaved PARP protein expression at 10 uM after 6 to 24 hrs by Western blot analysis; type: cell-based; method in brief: as §3
[14] = target: Kelch-like ECH-associated protein 1 (Homo sapiens) (UniProt Q14145); test: Binding affinity to Keap1 in human HaCaT cells assessed as activation of NRF2 by measuring nuclear translocation of NRF2 at 10 uM after 6 to 12 hrs by immunofluorescence assay; type: cell-based
Method in brief: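 Confluent HaCaT cells on glass were exposed to agent for 6 h and 12 h, blocked with 1% BSA for 30 min, and fixed with paraformaldehyde. They were incubated overnight at 4°C with NRF2 antibody, then with FITC-conjugated secondary antibody, and imaged by confocal microscopy.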

[15] = target: Kelch-like ECH-associated protein 1 (Mus musculus) (UniProt Q9Z2X8); test: Binding affinity to Keap1 in NRF2+/+ MEF assessed as induction of NRF2/ARE activation-mediated HO1 expression at 10 uM after 24 hrs by Western blot analysis; type: cell-based
[16] = target: Kelch-like ECH-associated protein 1 (Mus musculus) (UniProt Q9Z2X8); test: Binding affinity to Keap1 in NRF2-/- MEF assessed as induction of HO1 expression at 10 uM after 24 hrs by Western blot analysis; type: cell-based
[17] = target: Kelch-like ECH-associated protein 1 (Mus musculus) (UniProt Q9Z2X8); test: Binding affinity to Keap1 in NRF2+/+ MEF assessed as induction of NRF2/ARE activation-mediated HO1 expression at 10 uM up to 8 hrs by RT-PCR method; type: cell-based
[18] = target: Kelch-like ECH-associated protein 1 (Mus musculus) (UniProt Q9Z2X8); test: Binding affinity to Keap1 in NRF2-/- MEF assessed as induction of NRF2/ARE activation-mediated HO1 expression at 10 uM up to 8 hrs by RT-PCR method; type: cell-based
[19] = target: Kelch-like ECH-associated protein 1 (Homo sapiens) (UniProt Q14145); test: Binding affinity to Keap1 in human HaCaT cells assessed as induction of NRF2/ARE activation-mediated HO1 expression at 10 uM by Western blot analysis; type: cell-based; conditions: TDE = time-dependent effect; method in brief: as §1
[20] = system: Mus musculus; test: Anti-carcinogenic effect in hairless mouse assessed as inhibition of number of DMBA/TPA-induced papilloma formation at 10 umol administered topically 3 times per week up to 10 weeks with TPA starting from 1 week post DMBA treatment; type: functional, organism-based
Method in brief: (§4)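 Male hairless mice (6 weeks old at purchase, acclimated one week) received a single topical dose of DMBA (2 µmole) or acetone vehicle in week 1. From week 2, the back was treated with TPA (10 nmole) alone or with test agent (10 µmole), three times per week. Papillomas were counted manually at the end of each week. At sacrifice, skin was formalin-fixed, paraffin-embedded and H/E-stained for phase-contrast imaging.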

[21] = system: Mus musculus; test: Anti-carcinogenic effect in hairless mouse assessed as inhibition of incidence of DMBA/TPA-induced papilloma formation at 10 umol administered topically 3 times per week up to 10 weeks with TPA starting from 1 week post DMBA treatment; type: functional, organism-based; method in brief: as §4
[22] = system: Mus musculus; test: Anti-carcinogenic effect in hairless mouse assessed as inhibition of DMBA/TPA-induced papilloma growth at 10 umol administered topically 3 times per week up to 10 weeks with TPA starting from 1 week post DMBA treatment by hematoxylin/eosin staining based phase-contrast microscopic method; type: functional, organism-based; method in brief: as §4
[23] = system: Mus musculus; test: Downregulation of 8-OH-G expression in skin lysates of DMBA/TPA-induced mouse skin carcinogenesis model at 10 umol administered topically 3 times per week up to 10 weeks with TPA starting from 1 week post DMBA treatment by immunofluorescence microscopic method; type: functional, organism-based; conditions: Zone of skin, Lysate
Method in brief: (§5)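 Skin came from the two-stage DMBA/TPA model in hairless mice: DMBA 2 µmole once topically, then TPA 10 nmole ± agent 10 µmole three times weekly. At sacrifice, skin was formalin-fixed and paraffin-embedded. Sections were incubated overnight at 4°C with 8-OH-G or 4-HNE primary antibody, then probed with FITC-conjugated secondary antibody for fluorescence imaging.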

[24] = system: Mus musculus; test: Downregulation of 4-HNE expression in skin lysates of DMBA/TPA-induced mouse skin carcinogenesis model at 10 umol administered topically 3 times per week up to 10 weeks with TPA starting from 1 week post DMBA treatment by immunofluorescence microscopic method; type: functional, organism-based; conditions: Zone of skin, Lysate; method in brief: as §5

Chain of Kelch-like ECH-associated protein 1 (Mus musculus) (Q9Z2X8 whole entry): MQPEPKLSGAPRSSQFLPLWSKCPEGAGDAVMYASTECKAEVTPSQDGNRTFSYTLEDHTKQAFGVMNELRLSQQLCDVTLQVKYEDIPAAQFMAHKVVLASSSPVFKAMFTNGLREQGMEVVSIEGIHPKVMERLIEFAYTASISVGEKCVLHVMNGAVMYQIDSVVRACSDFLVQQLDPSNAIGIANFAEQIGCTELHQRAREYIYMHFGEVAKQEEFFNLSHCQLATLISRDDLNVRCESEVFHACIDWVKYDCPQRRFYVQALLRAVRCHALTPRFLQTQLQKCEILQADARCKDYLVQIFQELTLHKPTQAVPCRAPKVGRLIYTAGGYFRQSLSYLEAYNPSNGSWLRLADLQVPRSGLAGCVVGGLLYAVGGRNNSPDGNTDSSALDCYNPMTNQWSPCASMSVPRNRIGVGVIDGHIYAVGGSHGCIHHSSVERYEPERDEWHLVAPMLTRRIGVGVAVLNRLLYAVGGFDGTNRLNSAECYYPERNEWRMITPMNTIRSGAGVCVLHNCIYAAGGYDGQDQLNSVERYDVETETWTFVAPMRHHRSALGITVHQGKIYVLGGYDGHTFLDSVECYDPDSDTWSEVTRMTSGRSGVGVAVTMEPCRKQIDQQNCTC
Chain of Kelch-like ECH-associated protein 1 (Homo sapiens) (Q14145 whole entry): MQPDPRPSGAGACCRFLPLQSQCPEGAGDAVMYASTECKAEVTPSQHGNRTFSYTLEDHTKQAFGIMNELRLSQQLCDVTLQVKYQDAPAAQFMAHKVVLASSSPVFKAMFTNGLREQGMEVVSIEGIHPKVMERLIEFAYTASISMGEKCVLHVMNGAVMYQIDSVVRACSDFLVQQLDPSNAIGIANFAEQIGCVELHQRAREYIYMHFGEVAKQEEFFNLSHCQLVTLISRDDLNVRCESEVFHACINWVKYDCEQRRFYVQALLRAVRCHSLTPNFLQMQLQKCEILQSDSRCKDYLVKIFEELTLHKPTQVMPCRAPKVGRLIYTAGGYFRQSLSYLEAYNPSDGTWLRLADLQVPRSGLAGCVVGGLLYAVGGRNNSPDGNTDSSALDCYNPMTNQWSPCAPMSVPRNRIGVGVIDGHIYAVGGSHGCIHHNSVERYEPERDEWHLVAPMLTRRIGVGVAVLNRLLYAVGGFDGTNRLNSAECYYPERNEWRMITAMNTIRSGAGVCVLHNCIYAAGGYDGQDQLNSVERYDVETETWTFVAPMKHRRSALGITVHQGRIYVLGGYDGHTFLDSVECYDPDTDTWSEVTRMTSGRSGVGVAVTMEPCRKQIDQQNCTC

CCCCCCCCCCCC/C=C1/C(=O)O[C@@H](C)[C@H]1O
Activity [1]: Active | Activity [2]: Tde | Activity [3]: Non-Toxic | Activity [4]: Active | Activity [5]: Active | Activity [6]: Active

C[C@@H]1OC(=O)/C(=C/CCCCCCCCCCCCNC(=O)CCCC[C@@H]2SC[C@@H]3NC(=O)N[C@@H]32)[C@@H]1O
Activity [7]: Active | Activity [8]: inactive

CCCCCCCCCCCCCC[C@H]1C(=O)O[C@@H](O)[C@H]1O
Activity [1]: inactive

CCCCCCCCC/C=C1/C(=O)O[C@@H](C)[C@H]1O
Activity [1]: Active | Activity [2]: Tde | Activity [3]: Non-Toxic

CCCCCCCCCCCCC/C=C1\C(=O)O[C@@H](C)[C@H]1O
Activity [1]: Active

CCCCCCCCCCCCCC[C@@H]1C[C@H](O)OC1=O
Activity [1]: inactive

CCCCCCCCCCCCC/C=C1/C(=O)O[C@@H](C)[C@@H]1O
Activity [1]: Active

CCCCCCCCCCCCC/C=C1\C[C@H](C)OC1=O
Activity [1]: inactive

CCCCCCCCCCC/C=C1/C(=O)O[C@@H](C)[C@H]1O
Activity [1]: Active | Activity [2]: Tde | Activity [3]: Non-Toxic

CCCCCCCCCCCCC/C=C1/C(=O)O[C@@H](C)[C@H]1O
Activity [9]: Active | Activity [10]: Non-Toxic | Activity [11]: Non-Toxic | Activity [12]: Non-Toxic | Activity [13]: Non-Toxic | Activity [14]: Active | Activity [15]: Active | Activity [16]: inactive | Activity [17]: Active | Activity [18]: inactive | Activity [19]: Tde | Activity [3]: Non-Toxic | Activity [4]: Active | Activity [5]: Active | Activity [6]: Active | inhibition [20]: Active | inhibition [21]: Active | inhibition [22]: Active | Activity [23]: Active | Activity [24]: Active

CCCCC/C=C1/C(=O)O[C@@H](C)[C@H]1O
Activity [1]: inactive

CCC/C=C1/C(=O)O[C@@H](C)[C@H]1O
Activity [1]: inactive

CCCCCCCCCCCCC/C=C1/C(=O)O[C@@H](C)[C@H]1OC(=O)CC(C)C
Activity [1]: inactive

CCCCCCCCCC/C=C1/C(=O)O[C@@H](C)[C@H]1O
Activity [1]: Active | Activity [2]: Tde | Activity [3]: Non-Toxic
